How the values were obtained:
[1] = test system: Vero; test: Cytotoxicity against african green monkey Vero cells after 3 days by hemocytometry; assay type: cell-based; conditions: Chlorocebus sabaeus, 72 h
[2] = test system: Human immunodeficiency virus 1; test: Antiviral activity against HIV1 LAV1 infected in phytohemagglutininin-stimulated human PBMC assessed as RT level after 6 days by microdilution plate assay; assay type: functional, organism-based
[3] = test system: Hepatitis B virus; test: Antiviral activity against Hepatitis B virus infected in human HepAD38 assessed as reduction of viral DNA level on day 7 by quantitative-PCR assay analysis; assay type: functional, organism-based
[4] = test system: PBMC; test: Cytotoxicity against phytohemagglutininin-stimulated human PBMC after 6 days by trypan blue exclusion assay; assay type: cell-based; conditions: 144 h
[5] = Cytotoxicity against human HepAD38 cells; assay type: cell-based
[6] = test system: CCRF-CEM; test: Cytotoxicity against human CEM cells after 6 days by trypan blue exclusion assay; assay type: cell-based; conditions: 144 h
[7] = molecular target: Human immunodeficiency virus type 1 reverse transcriptase (Human immunodeficiency virus 1) (UniProt Q72547); test: Selectivity ratio of Kpol to Kd for dCTP to Kpol to Kd for compound at HIV1 reverse transcriptase
[8] = molecular target: Human immunodeficiency virus type 1 reverse transcriptase (Human immunodeficiency virus 1) (UniProt Q72547); test: Ratio Kpol to Kd for wild type HIV 1 reverse transcriptase
Procedure, shortened: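 Pre-steady-state single-turnover incorporation by purified WT HIV-1 RT (200 nM, final), pre-incubated with 20 nM T/P substrate, then mixed with nucleotide at varying concentrations plus metal ions. Reaction at 37 °C in 50 mM Tris-HCl pH 7.5, 50 mM KCl, 10 mM MgCl₂. Aliquots quenched in gel loading buffer at 1-60 min. 20mer→21mer conversion quantified on gel. k_obs from burst fit, k_pol and K_d from hyperbolic fit, efficiency taken as k_pol/K_d.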

[9] = molecular target: Human immunodeficiency virus type 1 reverse transcriptase (Human immunodeficiency virus 1, UniProt Q72547); test: Binding affinity to HIV1 reverse transcriptase assessed as L-3'-azido-NTP incorporation in nascent DNA
[10] = molecular target: Human immunodeficiency virus type 1 reverse transcriptase (Human immunodeficiency virus 1) (UniProt Q72547); test: Selectivity ratio of Kpol to Kd for dATP to Kpol to Kd for compound at HIV1 reverse transcriptase
[11] = test system: PBMC; test: Drug metabolism in human phytohemagglutininin-stimulated human PBMC assessed as 9-(3-azido-2,3-dideoxy-b-L-ribofuranosyl)-2-amino-6-chloropurine monophosphate level per 10^6 cells at 50 uM after 4 hrs by LC-MS/MS analysis; assay type: ADME, cell-based
Procedure, shortened: (§1)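 PHA-activated human PBM cells incubated with nucleoside at 50 μM for 4 h at 37 °C, then PBS-washed. Intracellular nucleoside and nucleotide metabolites were extracted with 60% ice-cold methanol, dried, redissolved in HPLC mobile phase, and quantified by LC-MS/MS.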

[12] = test system: PBMC; test: Drug metabolism in human phytohemagglutininin-stimulated human PBMC assessed as 9-(3-azido-2,3-dideoxy-b-L-ribofuranosyl)-2-amino-6-chloropurine triphosphate level per 10^6 cells at 50 uM after 4 hrs by LC-MS/MS analysis; assay type: ADME, cell-based; procedure, shortened: as §1
[13] = test system: PBMC; test: Drug metabolism in human phytohemagglutininin-stimulated human PBMC assessed as 9-(3-azido-2,3-dideoxy-b-L-ribofuranosyl)-2-amino-6-chloropurine diphosphate level per 10^6 cells at 50 uM after 4 hrs by LC-MS/MS analysis; assay type: ADME, cell-based; procedure, shortened: as §1
[14] = test system: PBMC; test: Drug metabolism in human phytohemagglutininin-stimulated human PBMC assessed as 9-(3-azido-2,3-dideoxy-b-L-ribofuranosyl)-2-amino-6-chloropurine level per 10^6 cells at 50 uM after 4 hrs by LC-MS/MS analysis; assay type: ADME, cell-based; procedure, shortened: as §1
[15] = test system: PBMC; test: Drug metabolism in human phytohemagglutininin-stimulated human PBMC assessed as compound level per 10^6 cells at 50 uM after 4 hrs by LC-MS/MS analysis; assay type: ADME, cell-based
[16] = test system: PBMC; test: Drug metabolism in human phytohemagglutininin-stimulated human PBMC assessed as 30-azido-20,30-dideoxy-b-L-adenosine level per 10^6 cells at 50 uM after 4 hrs by LC-MS/MS analysis; assay type: ADME, cell-based; procedure, shortened: as §1
[17] = test system: PBMC; test: Drug metabolism in human phytohemagglutininin-stimulated human PBMC assessed as 30-azido-20,30-dideoxy-b-L-adenosine diphosphate level per 10^6 cells at 50 uM after 4 hrs by LC-MS/MS analysis; assay type: ADME, cell-based; procedure, shortened: as §1
[18] = test system: PBMC; test: Drug metabolism in human phytohemagglutininin-stimulated human PBMC assessed as 30-azido-20,30-dideoxy-b-L-adenosine triphosphate level per 10^6 cells at 50 uM after 4 hrs by LC-MS/MS analysis; assay type: ADME, cell-based; procedure, shortened: as §1
[19] = test system: PBMC; test: Drug metabolism in human phytohemagglutininin-stimulated human PBMC assessed as 30-azido-20,30-dideoxy-b-L-adenosine monophosphate level per 10^6 cells at 50 uM after 4 hrs by LC-MS/MS analysis; assay type: ADME, cell-based; procedure, shortened: as §1
[20] = Human immunodeficiency virus 1, LAV1, 144 h
[21] = Hepatitis B virus, HePAD38, 168 h

SMILES | IC50 [1] [µM] | EC50 [2, 20] [µM] | EC90 [2, 20] [µM] | EC50 [3, 21] [µM] | IC50 [4] [µM] | Activity [5] | IC50 [6] [µM] | Ratio [8] [µM⁻¹ min⁻¹] | Kd [9] [µM] | also measured
CCOC(=O)[C@H](C)NP(=O)(OC[C@@H]1O[C@H](n2cnc3c(Cl)ncnc32)C[C@H]1N=[N+]=[N-])Oc1ccccc1 (stereo not given in full) | > 100 | 16.5 | 83.1 | > 100 | 69.2 | Non-toxic | 5.8 | – | – | –
Nc1ccn([C@@H]2CS[C@H](COP(=O)(O)OP(=O)(O)OP(=O)(O)O)O2)c(=O)n1 [LAMIVUDINE TRIPHOSPHATE] | – | – | – | – | – | – | – | 5.46 | 0.13 | Selectivity ratio [7]: 11.9
[N-]=[N+]=N[C@@H]1C[C@@H](n2cnc3c(N)nc(N)nc32)O[C@H]1COP(=O)(O)OP(=O)(O)OP(=O)(O)O | – | – | – | – | – | – | – | 0.062 | 2.3 | Selectivity ratio [10]: 7340
Nc1ncnc2c1ncn2[C@H]1C[C@H](O)[C@@H](COP(=O)(O)OP(=O)(O)OP(=O)(O)O)O1 | – | – | – | – | – | – | – | 455 | – | –
CCOC(=O)[C@H](C)NP(=O)(OC[C@@H]1O[C@H](n2cnc3c(O)nc(N)nc32)C[C@H]1N=[N+]=[N-])Oc1ccccc1 (stereo not given in full) | > 100 | > 100 | > 100 | > 100 | > 100 | Non-toxic | > 100 | – | – | –
Nc1ccn([C@@H]2CS[C@H](CO)O2)c(=O)n1 [LAMIVUDINE] | > 100 | – | – | 0.06 | > 100 | Non-toxic | > 100 | – | – | –
Cc1cn([C@H]2C[C@H](N=[N+]=[N-])[C@@H](CO)O2)c(=O)[nH]c1=O (stereo in doubt; 27) [ZIDOVUDINE] | – | – | – | – | – | Non-toxic | – | – | – | EC50 [2]: > 100 µM; EC90 [2]: > 100 µM; EC50 [3]: > 100 µM
Nc1ccn([C@H]2C[C@H](O)[C@@H](CO)O2)c(=O)n1 [DOXECITINE] | – | – | – | – | – | – | – | 65 | 1.1 | –
CCOC(=O)[C@H](C)NP(=O)(OC[C@@H]1O[C@H](n2cnc3c(Cl)nc(N)nc32)C[C@H]1N=[N+]=[N-])Oc1ccccc1 (stereo not given in full) | > 100 | 16.5 | 55.9 | > 100 | 71 | Non-toxic | 23.1 | – | – | Activity [11]: 430 fmol; Activity [12]: 10 fmol; Activity [13]: 190 fmol; Activity [14]: 49 fmol; Activity [15]: 12 fmol
[N-]=[N+]=N[C@@H]1C[C@@H](n2cnc3c(O)nc(N)nc32)O[C@H]1COP(=O)(O)OP(=O)(O)OP(=O)(O)O | – | – | – | – | – | – | – | – | 0.23 | –
Cc1cn([C@H]2C[C@H](N=[N+]=[N-])[C@@H](CO[P@](=O)(O)O[P@](=O)(O)OP(=O)(O)O)O2)c(=O)[nH]c1=O (single isomer, unassigned) [ZIDOVUDINE TRIPHOSPHATE] | – | – | – | – | – | – | – | – | 55 | –
[N-]=[N+]=N[C@@H]1C[C@@H](n2cnc3c(N)ncnc32)O[C@H]1COP(=O)(O)OP(=O)(O)OP(=O)(O)O | – | – | – | – | – | – | – | 0.023 | 15 | Selectivity ratio [10]: 19800
Cc1cn([C@H]2C[C@H](N=[N+]=[N-])[C@@H](CO)O2)c(=O)[nH]c1=O (stereo in doubt) [ZIDOVUDINE] | – | – | – | – | – | – | – | – | – | EC50 [3]: > 10 µM
CCOC(=O)[C@H](C)NP(=O)(OC[C@@H]1O[C@H](n2cnc3c(N)nc(N)nc32)C[C@H]1N=[N+]=[N-])Oc1ccccc1 (stereo not given in full) | > 100 | 15.8 | > 100 | > 100 | > 100 | Non-toxic | > 100 | – | – | –
CCOC(=O)[C@H](C)NP(=O)(OC[C@@H]1O[C@H](n2cc(C)c(=O)[nH]c2=O)C[C@H]1N=[N+]=[N-])Oc1ccccc1 (stereo not given in full) | > 100 | > 100 | > 100 | > 100 | > 100 | Non-toxic | > 100 | – | – | –
CCOC(=O)[C@H](C)NP(=O)(OC[C@@H]1O[C@H](n2cnc3c(N)ncnc32)C[C@H]1N=[N+]=[N-])Oc1ccccc1 (stereo not given in full) | > 100 | 1.4 | 15.6 | > 100 | > 100 | Non-toxic | > 100 | – | – | Activity [16]: 7500 fmol; Activity [17]: 1200 fmol; Activity [18]: 7400 fmol; Activity [19]: 4200 fmol

— ChEMBL document CHEMBL1828605, “Synthesis, antiviral activity, cytotoxicity and cellular pharmacology of l-3'-azido-2',3'-dideoxypurine nucleosides” (Eur J Med Chem, 2011)
